Laboratory results as given in ChEMBL document CHEMBL4028902, “Azetidine and Piperidine Carbamates as Efficient, Covalent Inhibitors of Monoacylglycerol Lipase” (J Med Chem, 2017).
Activity calls are given as the source filed them. The rule behind the calls is not given here.

What was measured:
[1] = molecular target: T1, Fatty-acid amide hydrolase 1 (Homo sapiens, UniProt O00519); test: Inhibition of human recombinant FAAH using arachidonoyl-AMC as substrate preincubated for 30 mins followed by substrate addition measured after 60 mins by fluorescence assay
T1 sequence (O00519 whole entry): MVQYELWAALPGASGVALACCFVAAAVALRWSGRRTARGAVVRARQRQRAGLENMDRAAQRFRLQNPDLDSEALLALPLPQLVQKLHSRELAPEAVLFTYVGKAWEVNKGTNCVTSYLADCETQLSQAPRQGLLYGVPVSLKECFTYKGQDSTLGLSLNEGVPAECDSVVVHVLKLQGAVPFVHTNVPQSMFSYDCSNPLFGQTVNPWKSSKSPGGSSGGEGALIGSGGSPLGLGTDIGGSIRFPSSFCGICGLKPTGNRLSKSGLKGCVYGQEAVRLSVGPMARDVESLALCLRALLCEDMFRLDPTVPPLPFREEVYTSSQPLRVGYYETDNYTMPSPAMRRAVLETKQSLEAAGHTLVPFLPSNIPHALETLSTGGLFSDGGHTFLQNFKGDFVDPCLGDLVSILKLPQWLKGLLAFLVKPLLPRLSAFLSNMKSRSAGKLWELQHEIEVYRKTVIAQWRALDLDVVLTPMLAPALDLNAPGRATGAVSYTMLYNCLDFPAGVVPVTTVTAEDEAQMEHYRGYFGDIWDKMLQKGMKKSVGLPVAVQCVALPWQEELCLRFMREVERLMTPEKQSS
Outline: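 Human recombinant FAAH (0.0125 unit final) in 50 mM Tris pH 9.0, 1 mM EDTA, preincubated 30 min at room temperature with compound (final 30 μM–0.3 nM). Arachidonoyl-AMC added (5 μM final), reaction run 60 min, fluorescence Ex/Em 355/460. Percent inhibition versus no-compound and full-inhibition controls.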

Mus musculus [2] = test: In vivo inhibition of MAGL in C57Bl6 mouse assessed as increase in 2-AG levels in brain at 1 mg/kg, sc measured after 1 to 24 hrs by LC-MS/MS method; type: functional, organism-based
Outline: (§1)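 C57Bl6 mice, 7 weeks old, 4 per cage, food and water ad libitum, dosed subcutaneously in DMSO/Cremophor/saline (5:5:90, v/v/v). Brains taken after isoflurane, cardiac puncture and cervical dislocation at 0.5, 1, 2, 4, 8, 12 and 24 h (3 mice per time point); vehicle group at 1 h. Frozen in liquid nitrogen, homogenized in 3 volumes PMSF/NH4OAc buffer pH 2.0, d5-2-AG internal standard, ACN extraction, LC-MS/MS (positive ESI, SRM).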

[3] = molecular target: T2, Monoglyceride lipase (Homo sapiens) (UniProt Q99685); test: Ratio of Kinact to Ki for human recombinant MAGL using 7-HCA as substrate after 60 mins by fluorescence assay
T2 sequence (whole entry): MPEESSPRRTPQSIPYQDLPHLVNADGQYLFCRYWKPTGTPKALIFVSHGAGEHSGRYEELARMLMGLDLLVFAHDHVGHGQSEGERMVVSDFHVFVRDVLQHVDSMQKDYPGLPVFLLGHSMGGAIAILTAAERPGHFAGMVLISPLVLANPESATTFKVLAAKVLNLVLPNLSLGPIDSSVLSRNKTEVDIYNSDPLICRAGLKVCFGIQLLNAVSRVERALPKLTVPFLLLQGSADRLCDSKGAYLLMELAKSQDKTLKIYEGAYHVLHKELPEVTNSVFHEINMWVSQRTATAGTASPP
Outline: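 Run as the MAGL 7-HCA assay, but substrate added with no preincubation (T = 0), fluorescence read every minute at decreasing compound concentrations to give progress curves. kobs from each curve; kinact/KI from a plot of kobs against compound concentration.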

Brain [4] = test: Unbound drug level in C57Bl6 mouse brain at 10 mg/kg, sc at 0.5 hrs; type: ADME, organism-based; settings: in vivo
Outline: (§2)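 Subcutaneous dosing of C57Bl6 mice in DMSO/Cremophor/saline (5:5:90). Plasma (NaF/K2EDTA tubes) and cerebellum collected at 0.5–24 h, 3 mice per time point. Cerebellum diluted 1:4 (w/v) with water and homogenized; samples deproteinated with methanol/acetonitrile plus internal standard, then HPLC-MS/MS. LLOQ 1.0 ng/mL plasma, 0.5 ng/mL brain homogenate. PK parameters by noncompartmental analysis.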

Brain [5] = test: Unbound drug level in C57Bl6 mouse brain at 1 mg/kg, sc at 0.5 hrs; type: ADME, organism-based; settings: in vivo; outline: as §2
[6] = Ratio of unbound drug level in C57Bl6 mouse brain to plasma at 10 mg/kg, sc; type: ADME, organism-based; outline: as §2
Brain [7] = test: Ratio of unbound drug level in C57Bl6 mouse brain at 10 mg/kg, sc to 1 mg/kg, sc; type: ADME, organism-based; settings: in vivo; outline: as §2
Mus musculus [8] = test: In vivo inhibition of MAGL in C57Bl6 mouse assessed as increase in 2-AG levels in brain at 10 mg/kg, sc after 8 hrs by LC-MS/MS method relative to control; type: functional; outline: as §1
[9] = molecular target: T3, Platelet-activating factor acetylhydrolase (Homo sapiens) (UniProt Q13093); settings: 10 uM
T3 sequence (whole entry): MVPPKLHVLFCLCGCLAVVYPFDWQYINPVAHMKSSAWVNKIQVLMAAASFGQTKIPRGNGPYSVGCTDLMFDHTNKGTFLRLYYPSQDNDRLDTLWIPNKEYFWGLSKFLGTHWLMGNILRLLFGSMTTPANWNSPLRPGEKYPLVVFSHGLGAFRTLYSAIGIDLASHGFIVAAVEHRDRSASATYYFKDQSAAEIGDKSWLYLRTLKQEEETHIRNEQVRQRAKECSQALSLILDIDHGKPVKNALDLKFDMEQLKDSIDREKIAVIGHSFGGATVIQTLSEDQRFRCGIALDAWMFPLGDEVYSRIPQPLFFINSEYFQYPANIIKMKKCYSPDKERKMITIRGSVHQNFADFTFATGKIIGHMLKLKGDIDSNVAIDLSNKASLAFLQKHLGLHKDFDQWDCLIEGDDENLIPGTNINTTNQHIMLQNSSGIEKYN

[10] = Ratio of unbound drug level in C57Bl6 mouse brain to plasma at 1 to 10 mg/kg, sc; type: ADME, organism-based

SMILES | IC50 [1] | inhibition (Mus musculus [2]) | Ratio [3] | Drug uptake(free) (Brain [4]) | Drug uptake(free) (Brain [5]) | Kp uu [6] | Ratio (Brain [7]) | fold change (FC) (Mus musculus [8]) | inhibition [9] | Kp uu [10]
O=C(OC(C(F)(F)F)C(F)(F)F)N1CC(c2ccn(-c3ccccc3)n2)C1 | 260 nM | inactive | 1.14e+06 M⁻¹ s⁻¹ | 2 nM | 0.02 nM | 0.6 | 100 | 5 | – | –
O=C(OC(C(F)(F)F)C(F)(F)F)N1CCC(c2ccn(-c3ccccc3)n2)CC1 | – | – | – | – | – | – | – | – | > 70% | 0.5
